# From article PMC9998351 (Steroids, 2023)
# Several values for one entry are separate records, joined by “and”; a condition that tells them apart may be missing. Equal entries are not always repeated.
# Assay: Oral pharmacokinetics and bioavailability in rats
# Format: in vivo
# Conditions: for AUC(0-t): AUClast; for Vd/F: Vz/F; for AUC(0-inf): AUCinf; for half-life: T1/2, male rats
# Procedure, shortened: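 Sprague Dawley rats (8–12 wk, 3/sex/group, catheterised jugular vein) got one oral gavage dose of 10 or 50 mg/kg. Dose was a solution in cremophor:ethanol:saline (1:1:8), pH 4.0, at 10 ml/kg. EDTA plasma was collected at 5, 15, 30 min, 1, 2, 4, 6 and 24 h, precipitated with acetonitrile, and quantified by LC-MS/MS against abiraterone internal standard. Noncompartmental parameters; bioavailability from oral AUClast versus IV.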
# [1] = female rats, 10 mg/kg PO, GeoMean
# [2] = female rats, 10 mg/kg PO, individual rat, listed as VNPP433-3β, 10 mg/kg
# [3] = female rats, 50 mg/kg PO, individual rat, listed as VNPP433-3β, 50 mg/kg
# [4] = female, Sprague Dawley, rat, plasma, po, 10 mg/kg, female rats, 10 mg/kg PO, GeoMean
# [5] = female, Sprague Dawley, rat, plasma, po, 10 mg/kg, female rats, 10 mg/kg PO, individual rat
# [6] = male rats, 10 mg/kg PO, GeoMean
# [7] = male rats, 10 mg/kg PO, individual rat, listed as VNPP433-3β, 10 mg/kg
# [8] = male rats, 50 mg/kg PO, GeoMean
# [9] = male rats, 50 mg/kg PO, individual rat, listed as VNPP433-3β, 50 mg/kg
# [10] = male, Sprague Dawley, rat, plasma, po, 10 mg/kg, male rats, 10 mg/kg PO, GeoMean
# [11] = male, Sprague Dawley, rat, plasma, po, 10 mg/kg, male rats, 10 mg/kg PO, individual rat
# [12] = male, Sprague Dawley, rat, plasma, po, 50 mg/kg, male rats, 50 mg/kg PO, GeoMean
# [13] = male, Sprague Dawley, rat, plasma, po, 50 mg/kg, male rats, 50 mg/kg PO, individual rat
compound,measurement,setting,value
"C[C@]12CC[C@H](n3ccnc3)CC1=CC[C@@H]1[C@@H]2CC[C@]2(C)C(n3cnc4ccccc43)=CC[C@@H]12 [Compound 2, 3β-(1H-imidazole-1-yl)-17-(1H-benzimidazole-1-yl)-androsta-5,16-diene]",bioavailability,"both, Sprague Dawley, rat, plasma, po, 10 mg/kg",32 to 34%
same,AUC% Extrap,[1],81.9%
same,Cmax/D,[1],59.4 ng/mL/mg/kg
same,AUC% Extrap,[2],76.9% and 88.6% and 80.8%
same,AUClast,[2],484 µg·min/mL and 785 µg·min/mL
same,Cmax,[2],408 ng/mL and 681 ng/mL
same,Cmax/D,[2],75.5 ng/mL/mg/kg and 40.8 ng/mL/mg/kg and 68.1 ng/mL/mg/kg
same,Cmax/D,"female rats, 50 mg/kg PO, GeoMean",90.0 ng/mL/mg/kg
same,AUClast,[3],5560 µg·min/mL and 4300 µg·min/mL
same,Cmax,[3],4820 ng/mL and 4320 ng/mL
same,Cmax/D,[3],87.6 ng/mL/mg/kg and 96.4 ng/mL/mg/kg and 86.4 ng/mL/mg/kg
same,AUC(0-t),[4],11600 ng·h/mL
same,AUC(0-t),[5],14900 ng·h/mL
same,CL/F,"female, Sprague Dawley, rat, plasma, po, 10 mg/kg, CL/F, female rats, 10 mg/kg PO, GeoMean",2.46 mL/min/kg
same,CL/F,"female, Sprague Dawley, rat, plasma, po, 10 mg/kg, CL/F, female rats, 10 mg/kg PO, individual rat",2.58 mL/min/kg
same,Cmax,"female, Sprague Dawley, rat, plasma, po, 10 mg/kg, Cmax, female rats, 10 mg/kg PO, GeoMean",594 ng/mL
same,Cmax,"female, Sprague Dawley, rat, plasma, po, 10 mg/kg, Cmax, female rats, 10 mg/kg PO, individual rat",755 ng/mL
same,Tmax,"female, Sprague Dawley, rat, plasma, po, 10 mg/kg, Tmax, female rats, 10 mg/kg PO, GeoMean",6 h
same,Tmax,"female, Sprague Dawley, rat, plasma, po, 10 mg/kg, Tmax, female rats, 10 mg/kg PO, individual rat",6 h
same,Vd/F,[4],16.3 L/kg
same,Vd/F,[5],12.7 L/kg
same,AUC(0-t),"female, Sprague Dawley, rat, plasma, po, 50 mg/kg, female rats, 50 mg/kg PO, GeoMean",80000 ng·h/mL
same,AUC(0-t),"female, Sprague Dawley, rat, plasma, po, 50 mg/kg, female rats, 50 mg/kg PO, individual rat",76800 ng·h/mL
same,Cmax,"female, Sprague Dawley, rat, plasma, po, 50 mg/kg, Cmax, female rats, 50 mg/kg PO, GeoMean",4500 ng/mL
same,Cmax,"female, Sprague Dawley, rat, plasma, po, 50 mg/kg, Cmax, female rats, 50 mg/kg PO, individual rat",4380 ng/mL
same,Tmax,"female, Sprague Dawley, rat, plasma, po, 50 mg/kg, Tmax, female rats, 50 mg/kg PO, GeoMean",24 h
same,Tmax,"female, Sprague Dawley, rat, plasma, po, 50 mg/kg, Tmax, female rats, 50 mg/kg PO, individual rat",23.3 h
same,AUC% Extrap,[6],16.5%
same,Cmax/D,[6],61.3 ng/mL/mg/kg
same,AUC% Extrap,[7],24.4% and 9.55% and 19.3%
same,AUCinf,[7],364 µg·min/mL and 715 µg·min/mL
same,AUClast,[7],329 µg·min/mL and 577 µg·min/mL
same,CL/F,[7],27.5 mL/min/kg and 14.0 mL/min/kg
same,Cmax,[7],460 ng/mL and 715 ng/mL
same,Cmax/D,[7],70.2 ng/mL/mg/kg and 46.0 ng/mL/mg/kg and 71.5 ng/mL/mg/kg
same,T1/2,[7],6.3 h and 9.0 h
same,Vz/F,[7],15.0 L/kg and 10.9 L/kg
same,AUC% Extrap,[8],79.5%
same,Cmax/D,[8],54.5 ng/mL/mg/kg
same,Tmax,"male rats, 50 mg/kg PO, individual rat",6 h
same,AUC% Extrap,[9],94.3% and 66.9%
same,AUClast,[9],4460 µg·min/mL and 3600 µg·min/mL
same,Cmax,[9],3430 ng/mL and 3160 ng/mL
same,Cmax/D,[9],37.4 ng/mL/mg/kg and 68.6 ng/mL/mg/kg and 63.2 ng/mL/mg/kg
same,Tmax,[9],6 h
same,Time of peak of PO concentration-time profiles,"male rats, PO",6 h
same,AUC(0-inf),[10],9380 ng·h/mL
same,AUC(0-inf),[11],11400 ng·h/mL
same,AUC(0-t),[10],7700 ng·h/mL
same,AUC(0-t),[11],8650 ng·h/mL
same,CL/F,"male, Sprague Dawley, rat, plasma, po, 10 mg/kg, CL/F, male rats, 10 mg/kg PO, GeoMean",17.8 mL/min/kg
same,CL/F,"male, Sprague Dawley, rat, plasma, po, 10 mg/kg, CL/F, male rats, 10 mg/kg PO, individual rat",14.6 mL/min/kg
same,Cmax,"male, Sprague Dawley, rat, plasma, po, 10 mg/kg, Cmax, male rats, 10 mg/kg PO, GeoMean",613 ng/mL
same,Cmax,"male, Sprague Dawley, rat, plasma, po, 10 mg/kg, Cmax, male rats, 10 mg/kg PO, individual rat",702 ng/mL
same,half-life,"male, Sprague Dawley, rat, plasma, po, 10 mg/kg, 10 mg/kg PO, GeoMean",493 min
same,half-life,"male, Sprague Dawley, rat, plasma, po, 10 mg/kg, 10 mg/kg PO, individual rat",588 min
same,Tmax,"male, Sprague Dawley, rat, plasma, po, 10 mg/kg, Tmax, male rats, 10 mg/kg PO, GeoMean",6 h
same,Tmax,"male, Sprague Dawley, rat, plasma, po, 10 mg/kg, Tmax, male rats, 10 mg/kg PO, individual rat",6 h
same,Vd/F,[10],12.6 L/kg
same,Vd/F,[11],12.4 L/kg
same,AUC(0-t),[12],56200 ng·h/mL
same,AUC(0-t),[13],39700 ng·h/mL
same,CL/F,"male, Sprague Dawley, rat, plasma, po, 50 mg/kg, CL/F, male rats, 50 mg/kg PO, GeoMean",1.71 mL/min/kg
same,Cmax,"male, Sprague Dawley, rat, plasma, po, 50 mg/kg, Cmax, male rats, 50 mg/kg PO, GeoMean",2730 ng/mL
same,Cmax,"male, Sprague Dawley, rat, plasma, po, 50 mg/kg, Cmax, male rats, 50 mg/kg PO, individual rat",1870 ng/mL
same,Tmax,"male, Sprague Dawley, rat, plasma, po, 50 mg/kg, Tmax, male rats, 50 mg/kg PO, GeoMean",9.52 h
same,Vd/F,[12],14.6 L/kg
same,Vd/F,[13],14.4 L/kg
same,Extrapolated percentage of AUC0-inf,"rats, PO dosing, text (and beyond)",17–82%
